In general, IC50 refers to the concentration that inhibits the measured activity by half. One may read the EC50 as the midpoint of the concentration-response curve.

The record followed here is ChEMBL document CHEMBL3102698, “New highly toxic bile acids derived from deoxycholic acid, chenodeoxycholic acid and lithocholic acid” (Bioorg Med Chem, 2014).

Structures are written as SMILES. Calls of active or inactive are those of the source. No cut-off for these calls is given here. A value given as a limit tells only on which side of the number the result lay.

For test [1], the system named is Caco-2. The test can be described thus: Cytotoxicity against human Caco2 cells assessed as cell viability at 10 uM after 24 hrs by MTT assay in presence of antioxidant N-acetyl cysteine. The format is functional, cell-based. The procedure, abridged:
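MTT viability run on Caco-2 with and without 1 mM N-acetyl cysteine co-incubation. Compounds at 10 µM, natural bile acids at 100 µM, 24 h serum-free after 1 h serum starvation. MTT 0.5 mg/mL for 3 h at 37 °C, then DMSO solubilisation and OD at 540 nm, expressed as % of untreated; n = 3.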
In general terms: Tetrazolium dyes change colour on reduction, which living cells bring about.

Test [2] relates to Caco-2. As to the kind of experiment: Induction of ROS production in human Caco2 cells at 10 uM after 0.5 to 24 hrs by 2',7'-dichlorfluorescein-diacetate staining-based fluorescence assay. The format is functional, cell-based. The procedure, abridged:
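Caco-2 at 70-80% confluence exposed in serum-free medium for 30 min or 24 h (compounds 10 µM, natural bile acids 100 µM). Medium then replaced with 100 µM 2',7'-dichlorofluorescein diacetate for 30 min at 37 °C, cells washed with PBS, fluorescence read at ex 490/em 530 nm. Signal expressed relative to vehicle and corrected for MTT viability; n = 3.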

Test [3] is described as follows: Cytotoxicity against human HT1080 cells assessed as cell viability after 24 hrs by MTT assay. Type of test: functional, cell-based. The settings on record: HT-1080, 24 h. The method, boiled down:
(§1)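 Cells grown to 70% confluence (Caco-2 seeded 8 × 10^3/well, HT1080 12 × 10^4/well), serum-starved 1 h, then exposed 24 h serum-free to 0.1-1000 µM (DMSO ≤0.5%). MTT 0.5 mg/mL added for 3 h at 37 °C; formazan dissolved in DMSO, OD read at 540 nm. Viability taken as % of untreated OD. IC50 fitted from eight concentration levels, at least three experiments in triplicate.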

Test [4] deals with Caco-2. As to the kind of experiment: Cytotoxicity against human Caco2 cells assessed as cell viability after 24 hrs by MTT assay. The format is functional, cell-based. The settings on record: Caco-2, 24 h. The method, boiled down: as §1
For test [5], the system named is Caco-2. As to the kind of experiment: Induction of necrosis in human Caco2 cells up to 500 uM after 24 hrs by annexin V-FITC/propidium iodide staining-based flow cytometric analysis. Type of test: functional, cell-based. The procedure, abridged:
(§2)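 Cells grown to 80% confluence, exposed 24 h in serum-free medium, with vehicle-only controls. Harvested cells washed and resuspended in binding buffer, then stained with annexin V-FITC and propidium iodide 15 min at rt in the dark. Read by flow cytometry within 5 min. Annexin V−/PI+ cells scored necrotic and annexin V+ cells apoptotic; quadrant percentages reported.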
Background: In flow cytometry, cells or beads pass a laser one at a time.

Test [6] concerns HT-1080. The test can be described thus: Induction of necrosis in human HT1080 cells up to 500 uM after 24 hrs by annexin V-FITC/propidium iodide staining-based flow cytometric analysis. Type of test: functional, cell-based. The method, boiled down: as §2
Test [7] has as its system HT-1080. The test can be described thus: Induction of apoptosis in human HT1080 cells at 3.125 to 100 uM after 24 hrs by annexin V-FITC/propidium iodide staining-based flow cytometric analysis. Type of test: functional, cell-based. The method, boiled down:
(§3)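 Caco-2 or HT1080 grown to 80% confluence, then treated 24 h in serum-free medium (vehicle controls run in parallel) at seven concentrations. Cells collected, washed and resuspended in binding buffer, stained with annexin V-FITC plus propidium iodide for 15 min at rt in the dark, and analysed within 5 min. Quadrants scored: annexin+/PI− early apoptotic, double-positive late apoptotic, PI+ only dead.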

Test [8] has as its system HT-1080. The test can be described thus: Induction of necrosis in human HT1080 cells at 3.125 to 100 uM after 24 hrs by annexin V-FITC/propidium iodide staining-based flow cytometric analysis. Type of test: functional, cell-based. The method, boiled down: as §3
The nature of test [9]: Cytotoxicity against human HET-1A cells. Type of test: cell-based.
Test [10] deals with Caco-2. As to the kind of experiment: Cytotoxicity against human Caco2 cells assessed as cell viability at 100 uM after 24 hrs by MTT assay in presence of antioxidant N-acetyl cysteine. Type of test: functional, cell-based. The method, boiled down:
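Caco-2 grown to 70% confluence, serum-starved 1 h, then treated 24 h serum-free with compound plus 1 mM NAC; DMSO vehicle at most 0.5%. MTT 0.5 mg/mL for 3 h at 37 °C, formazan dissolved in DMSO, OD 540 nm. Viability expressed as % of untreated cells; n = 3.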

Test [11] relates to Caco-2. The test can be described thus: Induction of apoptosis in human Caco2 cells at 3.125 to 100 uM after 24 hrs by annexin V-FITC/propidium iodide staining-based flow cytometric analysis. The format is functional, cell-based. The method, boiled down: as §3
Test [12] deals with Caco-2. As to the kind of experiment: Induction of necrosis in human Caco2 cells at 50 to 100 uM after 24 hrs by annexin V-FITC/propidium iodide staining-based flow cytometric analysis. The format is functional, cell-based. The procedure, abridged:
as §2

For test [13], the system named is HT-1080. As to the kind of experiment: Induction of necrosis in human HT1080 cells at 50 to 100 uM after 24 hrs by annexin V-FITC/propidium iodide staining-based flow cytometric analysis. The format is functional, cell-based. The method, boiled down:
as §2

Turning to `C[C@H](CCC(=O)NC1CC1)[C@H]1CC[C@H]2[C@@H]3[C@H](O)C[C@@H]4C[C@@H](N=[N+]=[N-])CC[C@]4(C)[C@H]3CC[C@]12C`, the result in test [1] was inactive. The outcome in test [2] was Active. Further, the IC50 in [3] was determined as 3.2 µM; in [4], 7.6 µM.

As to `C[C@H](CCC(=O)NC1CC1)[C@H]1CC[C@H]2[C@@H]3CC[C@@H]4C[C@H](N=[N+]=[N-])CC[C@]4(C)[C@H]3C[C@H](O)[C@]12C`, the result in [1] was inactive. Moreover, the IC50 in [3] was found to be 5.7 µM; in [4], 2.3 µM.

On to `C[C@H](CCC(=O)O)[C@H]1CC[C@H]2[C@@H]3[C@H](O)C[C@@H]4C[C@H](O)CC[C@]4(C)[C@H]3CC[C@]12C` [CHENODIOL], for which the outcome in [5] and in [6] was inactive. The IC50 in test [3] worked out at 130 µM; in test [4], 106 µM.

On to `C[C@H](CCC(=O)NC1CC1)[C@H]1CC[C@H]2[C@@H]3CC[C@@H]4C[C@@H](N=[N+]=[N-])CC[C@]4(C)[C@H]3CC[C@]12C`, for which the IC50 in test [3] and in [4] was greater than 100 µM in each case.

Turning to `C[C@H](CCC(=O)NC1CC1)[C@H]1CC[C@H]2[C@@H]3CC[C@@H]4C[C@@H](N=[N+]=[N-])CC[C@]4(C)[C@H]3C[C@H](O)[C@]12C`, in test [1], the result was inactive. For the same molecule, the result in test [7] was Active. The IC50 in test [3] came out at 1.9 µM; in test [4], 6.3 µM.

As for `C[C@H](CCC(N)=O)[C@H]1CC[C@H]2[C@@H]3[C@H](O)C[C@@H]4C[C@@H](N=[N+]=[N-])CC[C@]4(C)[C@H]3CC[C@]12C`, in [1], the result was inactive. Moreover, the result in [2] was Active. In addition, the IC50 in test [3] is 6.9 µM; in [4] it was 9.8 µM.

With `C[C@H](CCC(N)=O)[C@H]1CC[C@H]2[C@@H]3CC[C@@H]4C[C@@H](N=[N+]=[N-])CC[C@]4(C)[C@H]3CC[C@]12C`, the outcome in test [8] was Active. For the same molecule, the results for the IC50 in test [3] and in test [4] were 13.1 µM and greater than 500 µM, respectively.

Turning to `C[C@H](CCC(N)=O)[C@H]1CC[C@H]2[C@@H]3CC[C@@H]4C[C@H](N=[N+]=[N-])CC[C@]4(C)[C@H]3C[C@H](O)[C@]12C`, the result in test [1] was inactive. In test [2], the outcome was Active. The results for the IC50 in [3] and in [4] were 10 µM and 12.6 µM, respectively.

For `C[C@H](CCC(N)=O)[C@H]1CC[C@H]2[C@@H]3CC[C@@H]4C[C@@H](N=[N+]=[N-])CC[C@]4(C)[C@H]3C[C@H](O)[C@]12C`, the IC50 in test [3] turned out to be 3.6 µM; in test [4], 10.7 µM.

With `CC(=O)O[C@@H]1C[C@@H]2C[C@@H](N=[N+]=[N-])CC[C@]2(C)[C@H]2CC[C@]3(C)[C@@H]([C@H](C)CCC(=O)NC4CC4)CC[C@H]3[C@H]12`, the IC50 in test [4] amounted to 6.2 µM.

Turning to `C[C@H](CCC(=O)O)[C@H]1CC[C@H]2[C@@H]3[C@H](O)C[C@@H]4C[C@@H](N=[N+]=[N-])CC[C@]4(C)[C@H]3CC[C@]12C`, the IC50 was 23.6 µM in test [3] and 40.3 µM in [4].

Turning to `C[C@H](CCC(=O)NCc1ccccc1)[C@H]1CC[C@H]2[C@@H]3CC[C@@H]4C[C@@H](N=[N+]=[N-])CC[C@]4(C)[C@H]3CC[C@]12C`, the IC50 in test [3] and in [4] was greater than 100 µM in each case.

Turning to `CCCNC(=O)CC[C@@H](C)[C@H]1CC[C@H]2[C@@H]3CC[C@@H]4C[C@@H](N=[N+]=[N-])CC[C@]4(C)[C@H]3CC[C@]12C`, the IC50 in test [3] was greater than 200 µM; in [4], greater than 1000 µM.

Regarding `C[C@H](CCC(N)=O)[C@H]1CC[C@H]2[C@@H]3CC[C@@H]4C[C@H](O)CC[C@]4(C)[C@H]3C[C@H](O)[C@]12C`, the EC50 in test [9] was 39 µM.

As to `C[C@H](CCC(=O)NCc1ccccc1)[C@H]1CC[C@H]2[C@@H]3CC[C@@H]4C[C@@H](N=[N+]=[N-])CC[C@]4(C)[C@H]3C[C@H](O)[C@]12C`, the outcome in [2] was Active. For the same molecule, the IC50 in test [3] was greater than 500 µM; in test [4], greater than 1000 µM.

Consider `CC(=O)O[C@@H]1C[C@@H]2C[C@@H](N=[N+]=[N-])CC[C@]2(C)[C@H]2CC[C@]3(C)[C@@H]([C@H](C)CCC(=O)O)CC[C@H]3[C@H]12`, for which the IC50 in test [4] was 15.6 µM.

For the molecule `C[C@H](CCC(N)=O)[C@H]1CC[C@H]2C3=CC[C@@H]4C[C@H](O)CC[C@]4(C)[C@H]3CC[C@]12C`, the IC50 in test [4] is greater than 100 µM.

Turning to `C[C@H](CCC(=O)O)[C@H]1CC[C@H]2[C@@H]3[C@@H](O)C[C@@H]4C[C@H](O)CC[C@]4(C)[C@H]3CC[C@]12C`, in [10], the outcome was inactive.

As to `C[C@H](CCC(=O)NC1CCCCC1)[C@H]1CC[C@H]2[C@@H]3CC[C@@H]4C[C@@H](N=[N+]=[N-])CC[C@]4(C)[C@H]3C[C@H](O)[C@]12C`, the IC50 in [3] was greater than 100 µM; in test [4], greater than 1000 µM.

With `C[C@H](CCC(=O)O)[C@H]1CC[C@H]2[C@@H]3CC[C@@H]4C[C@@H](N=[N+]=[N-])CC[C@]4(C)[C@H]3CC[C@]12C`, the outcome in [11] and in test [7] was Active. For the same molecule, the figures for the IC50 in [3] and in [4] were 21.3 µM and greater than 250 µM, respectively.

For the molecule `C[C@H](CCC(=O)NC1CCCCC1)[C@H]1CC[C@H]2[C@@H]3CC[C@@H]4C[C@@H](N=[N+]=[N-])CC[C@]4(C)[C@H]3CC[C@]12C`, the IC50 in test [3] and in [4] was greater than 1000 µM throughout.

Consider `C[C@H](CCC(=O)NC1CC1)[C@H]1CC[C@H]2C3=CC[C@@H]4C[C@H](O)CC[C@]4(C)[C@H]3CC[C@]12C`, for which the IC50 in test [4] was 9.5 µM.

As to `C[C@H](CCC(=O)O)[C@H]1CC[C@H]2[C@@H]3[C@H](O)C[C@@H]4C[C@H](N=[N+]=[N-])CC[C@]4(C)[C@H]3CC[C@]12C`, the IC50 in test [3] was 26.2 µM; in [4], 43.7 µM.

As to `CC(=O)O[C@@H]1C[C@@H]2C[C@@H](N=[N+]=[N-])CC[C@]2(C)[C@H]2CC[C@]3(C)[C@@H]([C@H](C)CCC(N)=O)CC[C@H]3[C@H]12`, the IC50 in [4] came to 5.5 µM.

`C[C@H](CCC(=O)O)[C@H]1CC[C@H]2[C@@H]3CC[C@@H]4C[C@@H](N=[N+]=[N-])CC[C@]4(C)[C@H]3C[C@H](O)[C@]12C` came in with an EC50 in [9] of 97 µM.

In the case of `C[C@H](CCC(=O)O)[C@H]1CC[C@H]2[C@@H]3CC[C@@H]4C[C@H](O)CC[C@]4(C)[C@H]3CC[C@]12C` [LITHOCHOLIC ACID], the result in test [12] and in test [13] was Active. The result in test [10] was inactive. Besides, the figures for the IC50 in test [3] and in test [4] were 23 µM and 56 µM, respectively.

On to `C[C@H](CCC(=O)O)[C@H]1CC[C@H]2C3=CC[C@@H]4C[C@H](O)CC[C@]4(C)[C@H]3CC[C@]12C`, for which the IC50 in test [4] was greater than 100 µM.
